Test results from ChEMBL document CHEMBL3232844, “Synthesis and structure activity relationships of schweinfurthin indoles” (2014).

Experiments:
Format in all cases: functional
[1] = Cytotoxicity against human UACC257 cells
Procedure, shortened: (§1)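 Cell line run as part of the 60-cell-line screening panel; growth inhibition was reported as a GI50 for each line.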

BT-549 = assay: Cytotoxicity against human BT549 cells
Procedure, shortened: (§2)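 Tested in a 60-cell-line human tumor panel screen; the read-out is growth inhibition, reported as GI50 for each cell line.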

SK-MEL-5 = assay: Cytotoxicity against human SK-MEL-5 cells; procedure, shortened: as §2
HCC 2998 = assay: Cytotoxicity against human HCC2998 cells; procedure, shortened: as §2
IGROV-1 = assay: Cytotoxicity against human IGROV1 cells; procedure, shortened: as §2
HT-29 = assay: Cytotoxicity against human HT-29 cells; procedure, shortened: as §2
SNB-75 = assay: Cytotoxicity against human SNB75 cells; procedure, shortened: as §1
SR = assay: Cytotoxicity against human SR cells; procedure, shortened: as §1
TK-10 = assay: Cytotoxicity against human TK10 cells; procedure, shortened: as §1
PC-3 = assay: Cytotoxicity against human PC3 cells; procedure, shortened: as §2
[2] = Cytotoxicity against human OVCAR3 cells; procedure, shortened: as §2
M14 = assay: Cytotoxicity against human M14 cells; procedure, shortened: as §2
MOLT-4 = assay: Cytotoxicity against human MOLT4 cells; procedure, shortened: as §2
786-0 = assay: Cytotoxicity against human 786-0 cells; procedure, shortened: as §2
HCT-116 = assay: Cytotoxicity against human HCT116 cells; procedure, shortened: as §2
[3] = Cytotoxicity against human OVCAR8 cells; procedure, shortened: as §2
COLO 205 = assay: Cytotoxicity against human COLO205 cells; procedure, shortened: as §2
LOX IMVI = assay: Cytotoxicity against human LOXIMVI cells; procedure, shortened: as §2
NCI-H226 = assay: Cytotoxicity against human NCI-H226 cells; procedure, shortened: as §2
DU-145 = assay: Cytotoxicity against human DU145 cells; procedure, shortened: as §2
MDA-MB-468 = assay: Cytotoxicity against human MDA-MB-468 cells; procedure, shortened: as §2
MDA-MB-231 = assay: Cytotoxicity against human MDA-MB-231 cells; procedure, shortened: as §2
SF-295 = assay: Cytotoxicity against human SF295 cells; procedure, shortened: as §2
CCRF-CEM = assay: Cytotoxicity against human CCRF-CEM cells
SF-268 = assay: Cytotoxicity against human SF268 cells; procedure, shortened: as §2
CAKI-1 = assay: Cytotoxicity against human Caki1 cells; procedure, shortened: as §2
KM12 = assay: Cytotoxicity against human KM12 cells; procedure, shortened: as §2
SK-MEL-2 = assay: Cytotoxicity against human SK-MEL-2 cells; procedure, shortened: as §2
RXF 393 = assay: Cytotoxicity against human RXF393 cells; procedure, shortened: as §2
HOP-62 = assay: Cytotoxicity against human HOP62 cells; procedure, shortened: as §2
NCI-H23 = assay: Cytotoxicity against human NCI-H23 cells; procedure, shortened: as §2
K562 = assay: Cytotoxicity against human K562 cells; procedure, shortened: as §2
SK-OV-3 = assay: Cytotoxicity against human SKOV3 cells; procedure, shortened: as §2
NCI-H460 = assay: Cytotoxicity against human NCI-H460 cells; procedure, shortened: as §2
[4] = Cytotoxicity against human NCI-ADR-RES cells; procedure, shortened: as §2
T47D = assay: Cytotoxicity against human T47D cells; procedure, shortened: as §1
[5] = Cytotoxicity against human UACC62 cells; procedure, shortened: as §1
[6] = Cytotoxicity against human OVCAR4 cells; procedure, shortened: as §2
HL-60(TB) = assay: Cytotoxicity against human HL-60(TB) cells
Procedure, shortened: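 Tested within the NCI 60-cell-line screen, with GI50 as the read-out. Values are the average of two independent experiments. The lowest concentration tested was 10 nM.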

[7] = Cytotoxicity against human HCT15 cells; procedure, shortened: as §2
MDA-MB-435 = assay: Cytotoxicity against human MDA-MB-435 cells; procedure, shortened: as §2
SF-539 = assay: Cytotoxicity against human SF539 cells; procedure, shortened: as §2
MCF7 = assay: Cytotoxicity against human MCF7 cells; procedure, shortened: as §2
[8] = read-out: pLC50 (the source's name) (converted)

In the case of `COc1cc(/C=C/c2cc(O)c3ccn(C)c3c2)cc2c1O[C@]1(C)CC[C@@H](O)C(C)(C)[C@H]1C2`, the GI50 ([1]; UACC-257) is reported as 1.74 µM, the CC50 ([1]; UACC-257, read-out: pLC50 (the source's name) (converted)) is reported as > 100 µM and the TGI ([1]; UACC-257, read-out: pTGI (converted)) is reported as 8.13 µM. The GI50 (BT-549) was 1.55 µM, the CC50 (BT-549; [8]) was > 100 µM and the TGI (BT-549; read-out: pTGI (converted)) was 39.8 µM. For the same compound, the GI50 (SK-MEL-5) was 1.15 µM, the CC50 (SK-MEL-5; [8]) was 5.25 µM and the TGI (SK-MEL-5; read-out: pTGI (converted)) was 2.45 µM. For the same compound, the GI50 (HCC 2998) was 4.57 µM, the CC50 (HCC 2998; [8]) was > 100 µM and the TGI (HCC 2998; read-out: pTGI (converted)) was 29.5 µM. For the same compound, the GI50 (IGROV-1) was 2.82 µM, the CC50 (IGROV-1; [8]) was > 100 µM and the TGI (IGROV-1; read-out: pTGI (converted)) was 46.8 µM. It also gave a GI50 (HT-29) of 1.86 µM, a CC50 (HT-29; [8]) of 63.1 µM and a TGI (HT-29; read-out: pTGI (converted)) of 7.41 µM. It also gave a GI50 (SNB-75) of 0.138 µM, a CC50 (SNB-75; [8]) of 93.3 µM and a TGI (SNB-75; read-out: pTGI (converted)) of 8.91 µM. The GI50 (SR) was 0.468 µM, the CC50 (SR; [8]) was > 100 µM and the TGI (SR; read-out: pTGI (converted)) was > 100 µM. For the same compound, the GI50 (TK-10) was 3.72 µM, the LC50 (TK-10) was > 100 µM and the TGI (TK-10; read-out: pTGI (converted)) was 64.6 µM. For the same compound, the GI50 (PC-3) was 0.575 µM, the LC50 (PC-3) was > 100 µM and the TGI (PC-3; read-out: pTGI (converted)) was 67.6 µM. For the same compound, the GI50 ([2]; OVCAR-3) was 4.79 µM, the CC50 ([2]; OVCAR-3, read-out: pLC50 (the source's name) (converted)) was > 100 µM and the TGI ([2]; OVCAR-3, read-out: pTGI (converted)) was 42.7 µM. The GI50 (M14) was 0.525 µM, the CC50 (M14; [8]) was > 100 µM and the TGI (M14; read-out: pTGI (converted)) was 4.37 µM. For the same compound, the GI50 (MOLT-4) was 0.447 µM, the CC50 (MOLT-4; [8]) was > 100 µM and the TGI (MOLT-4; read-out: pTGI (converted)) was 10.2 µM. The GI50 (786-0) was 0.186 µM, the LC50 (concentration killing 50% of cells) (786-0) was > 100 µM and the GI50 (HCT-116) was 1.17 µM. For the same compound, the CC50 (HCT-116; [8]) was > 100 µM, the TGI (HCT-116; read-out: pTGI (converted)) was 47.9 µM and the GI50 ([3]; OVCAR-8) was 11.2 µM. The CC50 ([3]; OVCAR-8, read-out: pLC50 (the source's name) (converted)) was > 100 µM, the TGI ([3]; OVCAR-8, read-out: pTGI (converted)) was 77.6 µM and the GI50 (COLO 205) was 1.66 µM. It also gave a CC50 (COLO 205; [8]) of 7.08 µM, a TGI (COLO 205; read-out: pTGI (converted)) of 3.47 µM and a GI50 (LOX IMVI) of 0.977 µM. For the same compound, the CC50 (LOX IMVI; [8]) was > 100 µM, the TGI (LOX IMVI; read-out: pTGI (converted)) was 50.1 µM and the GI50 (NCI-H226) was 11.5 µM. The CC50 (NCI-H226; [8]) was 64.6 µM, the TGI (NCI-H226; read-out: pTGI (converted)) was 26.9 µM and the GI50 (DU-145) was 3.8 µM. The LC50 (50% lethal concentration) (DU-145) was > 100 µM, the TGI (DU-145; read-out: pTGI (converted)) was 91.2 µM and the GI50 (MDA-MB-468) was 1.02 µM. For the same compound, the LC50 (MDA-MB-468) was > 100 µM, the TGI (MDA-MB-468; read-out: pTGI (converted)) was 14.1 µM and the GI50 (MDA-MB-231) was 1.12 µM. For the same compound, the LC50 (MDA-MB-231) was > 100 µM, the TGI (MDA-MB-231; read-out: pTGI (converted)) was 28.2 µM and the GI50 (SF-295; read-out: GI50) was 0.76 µM. For the same compound, the GI50 (SF-295; read-out: pGI50 (converted)) was 0.759 µM, the TGI (SF-295; read-out: pTGI (converted)) was 2.75 µM and the GI50 (CCRF-CEM) was 0.38 µM. The CC50 (CCRF-CEM; [8]) was > 100 µM, the TGI (CCRF-CEM; read-out: pTGI (converted)) was > 100 µM and the GI50 (SF-268) was 2.04 µM. The CC50 (SF-268; [8]) was > 100 µM, the TGI (SF-268; read-out: pTGI (converted)) was 66.1 µM and the GI50 (CAKI-1) was 2.29 µM. The LC50 (CAKI-1) was > 100 µM, the TGI (CAKI-1; read-out: pTGI (converted)) was 21.9 µM and the GI50 (KM12) was 1.26 µM. It also gave a CC50 (KM12; [8]) of 34.7 µM, a TGI (KM12; read-out: pTGI (converted)) of 7.08 µM and a GI50 (SK-MEL-2) of 0.692 µM. The CC50 (SK-MEL-2; [8]) was > 100 µM, the TGI (SK-MEL-2; read-out: pTGI (converted)) was 12.9 µM and the GI50 (RXF 393) was 0.0302 µM. It also gave an LC50 (RXF 393) of 8.71 µM, a TGI (RXF 393; read-out: pTGI (converted)) of 0.12 µM and a GI50 (HOP-62) of 0.407 µM. The CC50 (HOP-62; [8]) was > 100 µM, the TGI (HOP-62; read-out: pTGI (converted)) was 5.01 µM and the GI50 (NCI-H23) was 2.45 µM. For the same compound, the CC50 (NCI-H23; [8]) was > 100 µM, the TGI (NCI-H23; read-out: pTGI (converted)) was 30.2 µM and the GI50 (K562) was 0.794 µM. The CC50 (K562; [8]) was > 100 µM, the TGI (K562; read-out: pTGI (converted)) was > 100 µM and the GI50 (SK-OV-3) was 3.02 µM. The LC50 (SK-OV-3) was > 100 µM, the TGI (SK-OV-3; read-out: pTGI (converted)) was 72.4 µM and the GI50 (NCI-H460) was 1.66 µM. For the same compound, the CC50 (NCI-H460; [8]) was > 100 µM, the TGI (NCI-H460; read-out: pTGI (converted)) was > 100 µM and the GI50 [4] was 9.55 µM. For the same compound, the CC50 [4, 8] was > 100 µM, the TGI ([4]; read-out: pTGI (converted)) was 69.2 µM and the GI50 (T47D) was 5.62 µM. For the same compound, the CC50 (T47D; [8]) was > 100 µM, the TGI (T47D; read-out: pTGI (converted)) was 60.3 µM and the GI50 ([5]; UACC-62) was 0.316 µM. It also gave a CC50 ([5]; UACC-62, read-out: pLC50 (the source's name) (converted)) of 77.6 µM, a TGI ([5]; UACC-62, read-out: pTGI (converted)) of 2.09 µM and a GI50 ([6]; OVCAR-4) of 4.27 µM. For the same compound, the CC50 ([6]; OVCAR-4, read-out: pLC50 (the source's name) (converted)) was > 100 µM, the TGI ([6]; OVCAR-4, read-out: pTGI (converted)) was > 100 µM and the GI50 (HL-60(TB)) was 1.23 µM. For the same compound, the CC50 (HL-60(TB); [8]) was > 100 µM, the TGI (HL-60(TB); read-out: pTGI (converted)) was 58.9 µM and the GI50 ([7]; HCT-15) was 0.832 µM. The CC50 ([7]; HCT-15, read-out: pLC50 (the source's name) (converted)) was > 100 µM, the TGI ([7]; HCT-15, read-out: pTGI (converted)) was 4.37 µM and the GI50 (MDA-MB-435) was 1.45 µM. The CC50 (MDA-MB-435; [8]) was > 100 µM, the TGI (MDA-MB-435; read-out: pTGI (converted)) was 47.9 µM and the GI50 (SF-539) was 0.105 µM. The TGI (SF-539; read-out: pTGI (converted)) was 1.38 µM, the GI50 (MCF7) was 0.741 µM and the LC50 (MCF7) was > 100 µM. The TGI (MCF7; read-out: pTGI (converted)) was 42.7 µM.
